Source: ChEMBL document CHEMBL1148636, “Novel analogues of degarelix incorporating hydroxy-, methoxy-, and pegylated-urea moieties at positions 3, 5, 6 and the N-terminus. Part III” (J Med Chem, 2006)
Values after ≈ are worked out from the molar mass of the structure shown. Active and inactive are the calls of the source. No cut-off for these calls is given here. Numbered stars: 1 amine (or outer) side, 2 acyl side, 3 side chain; on linkers, the order of the positions; unused ones are H or OH. Square brackets hold non-standard residues; d marks the D form. Side chains are listed from the residue outwards. Peptide text beside a SMILES is read from it. * marks the point of attachment. dPhe(4-NHCONH2) = NC(=O)Nc1ccc(C[C@@H](N)C(=O)O)cc1; Dihydroorotyl(S) = O=C1C[C@@H](C(=O)*)NC(=O)N1; dPhe(4-NH2) = Nc1ccc(C[C@@H](N)C(=O)O)cc1; dPhe(4-Cl) = N[C@H](Cc1ccc(Cl)cc1)C(=O)O; Phe(4-NH2) = Nc1ccc(C[C@H](N)C(=O)O)cc1; d2Nal = N[C@H](Cc1ccc2ccccc2c1)C(=O)O; Lys(iPr) = CC(C)NCCCC[C@H](N)C(=O)O; NHCH2CH2OCH2CH2OEt = CCOCCOCCN*; d3Pal = N[C@H](Cc1cccnc1)C(=O)O; Methoxycarbamoyl = CONC(=O)*; PEG3 = NCCOCCOCCOCCC(=O)O; CO = O=C([*:1])[*:2]

Key:
[1] = test system: Mast cell (Rattus norvegicus); experiment: Histamine release in mast cells by ELISA
[2] = test system: Rattus norvegicus; experiment: Antiovulatory activity in rat at 2 ug, sc; assay type: functional, organism-based
Outline: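 Cycling rats (250-300 g) given peptide 2 μg in 200 μL saline or 5% DMSO in saline sc at noon on proestrus; scored as number of rats ovulating over total treated (8 per group).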

[3] = molecular target: T1, Gonadotropin-releasing hormone receptor (Homo sapiens, UniProt P30968); experiment: Antagonist activity at human GnRH receptor expressed in HEK293 cells as inhibition of GnRH-induced LH secretion by reporter gene assay; assay type: functional, cell-based
T1 sequence (P30968 whole entry): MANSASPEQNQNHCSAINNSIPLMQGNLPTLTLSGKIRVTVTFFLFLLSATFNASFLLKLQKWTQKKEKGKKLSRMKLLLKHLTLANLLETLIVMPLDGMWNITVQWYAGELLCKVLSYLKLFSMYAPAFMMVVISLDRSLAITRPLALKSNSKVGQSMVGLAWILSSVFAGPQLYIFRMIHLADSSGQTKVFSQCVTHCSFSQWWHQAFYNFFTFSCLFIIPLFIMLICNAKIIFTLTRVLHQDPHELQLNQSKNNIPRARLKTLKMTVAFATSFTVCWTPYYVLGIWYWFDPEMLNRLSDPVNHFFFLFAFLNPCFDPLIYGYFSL
Outline: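 HEK293 cells stably expressing cloned human GnRH receptor plus luciferase reporter under LH alpha subunit promoter; plated 5 × 10^4 cells/well, overnight 37 °C. Compounds in 1% DMSO, 11 half-log concentrations in duplicate, 10 min preincubation, then GnRH 1 nM final, ≥5 h at 37 °C; luminescence read. Percent of control fitted to IC50; geometric mean of ≥2 independent experiments.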

[4] = test system: Rattus norvegicus; experiment: Inhibition of GnRH-induced LH secretion in Sprague-Dawley rat at 50 ug, sc for 3 hrs; assay type: functional
Outline: (§1)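 Male rats castrated ten days earlier (≥5 per group) injected sc with 50 μg peptide in 50 μL 5% mannitol (0.6% DMSO in the stock); vehicle controls run alongside. Tail-tip blood taken pre-dose and at 3, 72, 96, 120, 144, 168 and sometimes 192 h; plasma LH by RIA, all samples of one experiment in the same assay; >80% inhibition scored.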

[5] = test system: Rattus norvegicus; experiment: Inhibition of GnRH-induced LH secretion in Sprague-Dawley rat at 50 ug, sc for 72 hrs; assay type: functional
Outline: as §1

[6] = test system: Rattus norvegicus; experiment: Inhibition of GnRH-induced LH secretion in Sprague-Dawley rat at 50 ug, sc for 96 hrs; assay type: functional
Outline: as §1

[7] = test system: Rattus norvegicus; experiment: Inhibition of GnRH-induced LH secretion in Sprague-Dawley rat at 50 ug, sc for 120 hrs; assay type: functional
Outline: as §1

| Structure (SMILES) | EC50 [1] | IC50 [3] | Activity [2] | other results |
| --- | --- | --- | --- | --- |
| CCOCCOCCNC(=O)N[C@H](Cc1ccc2ccccc2c1)C(=O)N[C@H](Cc1ccc(Cl)cc1)C(=O)N[C@H](Cc1cccnc1)C(=O)N[C@@H](CO)C(=O)N[C@@H](Cc1ccc(NC(=O)[C@@H]2CC(=O)NC(=O)N2)cc1)C(=O)N[C@H](Cc1ccc(NC(=O)NOC)cc1)C(=O)N[C@@H](CC(C)C)C(=O)N[C@@H](CCCCNC(C)C)C(=O)N1CCC[C@H]1C(=O)N[C@H](C)C(N)=O ({NHCH2CH2OCH2CH2OEt-CO}-[d2Nal][dPhe(4-Cl)][d3Pal]S[Phe(4-NH2)](Dihydroorotyl(S))[dPhe(4-NH2)](Methoxycarbamoyl)L[Lys(iPr)]P[dA]-NH2) |  | 1.61 nM |  | Inhibition [4]: >80% |
| CC(=O)Nc1ccc(C[C@H](NC(=O)[C@H](CO)NC(=O)[C@@H](Cc2cccnc2)NC(=O)[C@@H](Cc2ccc(Cl)cc2)NC(=O)[C@@H](Cc2ccc3ccccc3c2)NC(C)=O)C(=O)N[C@H](Cc2ccc(NC(C)=O)cc2)C(=O)N[C@@H](CC(C)C)C(=O)N[C@@H](CCCCNC(C)C)C(=O)N2CCC[C@H]2C(=O)N[C@H](C)C(N)=O)cc1 [ACYLINE] | 461 µg/mL (≈ 301 µM) |  | Active |  |
| CCOCCOCCNC(=O)N[C@H](Cc1ccc2ccccc2c1)C(=O)N[C@H](Cc1ccc(Cl)cc1)C(=O)N[C@H](Cc1cccnc1)C(=O)N[C@@H](CO)C(=O)N[C@@H](Cc1ccc(NC(=O)NOC)cc1)C(=O)N[C@H](Cc1ccc(NC(N)=O)cc1)C(=O)N[C@@H](CC(C)C)C(=O)N[C@@H](CCCCNC(C)C)C(=O)N1CCC[C@H]1C(=O)N[C@H](C)C(N)=O | 50.6 µg/mL (≈ 30.1 µM) | 2.98 nM | Active |  |
| CCOCCOCCNC(=O)Nc1ccc(C[C@H](NC(=O)[C@H](CO)NC(=O)[C@@H](Cc2cccnc2)NC(=O)[C@@H](Cc2ccc(Cl)cc2)NC(=O)[C@@H](Cc2ccc3ccccc3c2)NC(C)=O)C(=O)N[C@H](Cc2ccc(NC(N)=O)cc2)C(=O)N[C@@H](CC(C)C)C(=O)N[C@@H](CCCCNC(C)C)C(=O)N2CCC[C@H]2C(=O)N[C@H](C)C(N)=O)cc1 (Ac-[d2Nal][dPhe(4-Cl)][d3Pal]S[Phe(4-NH2)]([CO-NHCH2CH2OCH2CH2OEt])[dPhe(4-NHCONH2)]L[Lys(iPr)]P[dA]-NH2) | 910 µg/mL (≈ 551 µM) |  | Active |  |
| CONC(=O)Nc1ccc(C[C@@H](NC(=O)[C@H](Cc2ccc(NC(=O)[C@@H]3CC(=O)NC(=O)N3)cc2)NC(=O)[C@H](CO)NC(=O)[C@@H](Cc2cccnc2)NC(=O)[C@@H](Cc2ccc(Cl)cc2)NC(=O)[C@@H](Cc2ccc3ccccc3c2)NC(C)=O)C(=O)N[C@@H](CC(C)C)C(=O)N[C@@H](CCCCNC(C)C)C(=O)N2CCC[C@H]2C(=O)N[C@H](C)C(N)=O)cc1 (Ac-[d2Nal][dPhe(4-Cl)][d3Pal]S[Phe(4-NH2)](Dihydroorotyl(S))[dPhe(4-NH2)](Methoxycarbamoyl)L[Lys(iPr)]P[dA]-NH2) |  | 0.51 nM |  | Inhibition [6]: >80% |
| CONC(=O)NC[C@@H](NC(=O)[C@@H](Cc1ccc(Cl)cc1)NC(=O)[C@@H](Cc1ccc2ccccc2c1)NC(C)=O)C(=O)N[C@@H](CO)C(=O)N[C@@H](Cc1ccc(NC(=O)[C@@H]2CC(=O)NC(=O)N2)cc1)C(=O)N[C@H](Cc1ccc(NC(N)=O)cc1)C(=O)N[C@@H](CC(C)C)C(=O)N[C@@H](CCCCNC(C)C)C(=O)N1CCC[C@H]1C(=O)N[C@H](C)C(N)=O |  | 3.16 nM |  |  |
| CONC(=O)NCCOCCOCCOCCC(=O)Nc1ccc(C[C@H](NC(=O)[C@H](CO)NC(=O)[C@@H](Cc2cccnc2)NC(=O)[C@@H](Cc2ccc(Cl)cc2)NC(=O)[C@@H](Cc2ccc3ccccc3c2)NC(C)=O)C(=O)N[C@H](Cc2ccc(NC(N)=O)cc2)C(=O)N[C@@H](CC(C)C)C(=O)N[C@@H](CCCCNC(C)C)C(=O)N2CCC[C@H]2C(=O)N[C@H](C)C(N)=O)cc1 (Ac-[d2Nal][dPhe(4-Cl)][d3Pal]S[Phe(4-NH2)]([PEG3-Methoxycarbamoyl])[dPhe(4-NHCONH2)]L[Lys(iPr)]P[dA]-NH2) |  | 1.06 nM |  |  |
| CCCCCCCC(=O)N[C@H](Cc1ccc2ccccc2c1)C(=O)N[C@H](Cc1ccc(Cl)cc1)C(=O)N[C@H](Cc1cccnc1)C(=O)N[C@@H](CO)C(=O)N[C@@H](Cc1ccc(NC(=O)[C@@H]2CC(=O)NC(=O)N2)cc1)C(=O)N[C@H](Cc1ccc(NC(=O)NOC)cc1)C(=O)N[C@@H](CC(C)C)C(=O)N[C@@H](CCCCNC(C)C)C(=O)N1CCC[C@H]1C(=O)N[C@H](C)C(N)=O |  | 9.47 nM |  |  |

Further lines, with some results ahead:

| EC50 [1] | IC50 [3] | Structure (SMILES) | Activity [2] | other results |
| --- | --- | --- | --- | --- |
| 43.1 µg/mL (≈ 26.8 µM) | 0.7 nM | CONC(=O)Nc1ccc(C[C@@H](NC(=O)[C@H](Cc2ccc(NC(=O)NOC)cc2)N(C)C(=O)[C@H](CO)NC(=O)[C@@H](Cc2cccnc2)NC(=O)[C@@H](Cc2ccc(Cl)cc2)NC(=O)[C@@H](Cc2ccc3ccccc3c2)NC(C)=O)C(=O)N[C@@H](CC(C)C)C(=O)N[C@@H](CCCCNC(C)C)C(=O)N2CCC[C@H]2C(=O)N[C@H](C)C(N)=O)cc1 | Active |  |
| 46 µg/mL (≈ 28.8 µM) | 0.91 nM | CONC(=O)Nc1ccc(C[C@H](NC(=O)[C@H](CO)NC(=O)[C@@H](Cc2cccnc2)NC(=O)[C@@H](Cc2ccc(Cl)cc2)NC(=O)[C@@H](Cc2ccc3ccccc3c2)NC(C)=O)C(=O)N[C@H](Cc2ccc(NC(=O)NOC)cc2)C(=O)N[C@@H](CC(C)C)C(=O)N[C@@H](CCCCNC(C)C)C(=O)N2CCC[C@H]2C(=O)N[C@H](C)C(N)=O)cc1 | Active |  |
| > 1000 µg/mL | 1.12 nM | CCOCCOCCNC(=O)Nc1ccc(C[C@H](NC(=O)[C@H](CO)NC(=O)[C@@H](Cc2cccnc2)NC(=O)[C@@H](Cc2ccc(Cl)cc2)NC(=O)[C@@H](Cc2ccc3ccccc3c2)NC(=O)NCCOCCOCC)C(=O)N[C@H](Cc2ccc(NC(N)=O)cc2)C(=O)N[C@@H](CC(C)C)C(=O)N[C@@H](CCCCNC(C)C)C(=O)N2CCC[C@H]2C(=O)N[C@H](C)C(N)=O)cc1 | Active |  |
|  | 0.6 nM | CONC(=O)Nc1ccc(C[C@H](NC(=O)[C@H](CO)NC(=O)[C@@H](Cc2cccnc2)NC(=O)[C@@H](Cc2ccc(Cl)cc2)NC(=O)[C@@H](Cc2ccc3ccccc3c2)NC(C)=O)C(=O)N[C@H](Cc2ccc(NC(N)=O)cc2)C(=O)N[C@@H](CC(C)C)C(=O)N[C@@H](CCCCNC(C)C)C(=O)N2CCC[C@H]2C(=O)N[C@H](C)C(N)=O)cc1 (Ac-[d2Nal][dPhe(4-Cl)][d3Pal]S[Phe(4-NH2)](Methoxycarbamoyl)[dPhe(4-NHCONH2)]L[Lys(iPr)]P[dA]-NH2) |  | Inhibition [5]: >80% |
| 118 µg/mL (≈ 75.9 µM) | 0.86 nM | CC(=O)N[C@H](Cc1ccc2ccccc2c1)C(=O)N[C@H](Cc1ccc(Cl)cc1)C(=O)N[C@H](Cc1cccnc1)C(=O)N[C@@H](CO)C(=O)N[C@@H](Cc1ccc(NC(=O)NO)cc1)C(=O)N[C@H](Cc1ccc(NC(N)=O)cc1)C(=O)N[C@@H](CC(C)C)C(=O)N[C@@H](CCCCNC(C)C)C(=O)N1CCC[C@H]1C(=O)N[C@H](C)C(N)=O |  |  |
| > 1000 µg/mL |  | CC(=O)N[C@H](Cc1ccc2ccccc2c1)C(=O)N[C@H](Cc1ccc(Cl)cc1)C(=O)N[C@H](Cc1cccnc1)C(=O)N[C@@H](CO)C(=O)N[C@@H](Cc1ccc(NC(=O)[C@@H]2CC(=O)NC(=O)N2)cc1)C(=O)N[C@H](Cc1ccc(NC(N)=O)cc1)C(=O)N[C@@H](CC(C)C)C(=O)N[C@@H](CCCCNC(C)C)C(=O)N1CCC[C@H]1C(=O)N[C@H](C)C(N)=O [DEGARELIX] (Ac-[d2Nal][dPhe(4-Cl)][d3Pal]S[Phe(4-NH2)](Dihydroorotyl(S))[dPhe(4-NHCONH2)]L[Lys(iPr)]P[dA]-NH2) | Active | Inhibition [7]: >80% |
